Tests used:
L1210 = assay: Cytotoxicity against mouse L1210 cells after 2 days; format: functional, cell-based; conditions: L1210, 48 h
Summary of the method: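 Cells were incubated with the compounds at 37 °C for two days, then counted on a Coulter counter. IC50 is the concentration that inhibits cell proliferation by 50%.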

FM3A = assay: Cytotoxicity against mouse FM3A0 cells after 2 days; format: functional, cell-based; conditions: 48 h
[1] = Cytotoxicity against human Molt4/C8 cells after 2 days; conditions: MOLT-4, 48 h
CCRF-CEM = assay: Cytotoxicity against human CEM cells after 2 days; format: functional, cell-based; conditions: 48 h
HeLa = assay: Cytotoxicity against human HeLa cells after 2 days; format: functional, cell-based; conditions: 48 h
[2] = Inhibition of bovine tubulin polymerization; design: species or system Bos taurus
Summary of the method: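 Purified bovine brain tubulin (10 μM) in glutamate buffer was preincubated with varying compound concentrations at 30 °C, then cooled to 0 °C. GTP was added and the mixture warmed to 30 °C in a recording spectrophotometer. Assembly was followed by turbidity.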

Bos taurus = species: Bos taurus; assay: Displacement of [3H]colchicine from bovine tubulin at 5 uM
Summary of the method: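 Reaction mixtures held 1 μM bovine brain tubulin, 5 μM [3H]colchicine and 5 μM test compound. Inhibition of radiolabelled colchicine binding to tubulin is expressed as percent inhibition.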

K562 [3] = assay: Cell cycle arrest in human K562 cells assessed as accumulation at G1 phase at 16 nM after 24 hrs by flow cytometry; format: functional
Summary of the method: (§1)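 K562 leukaemia cells were cultured for 24 h with compound at one fixed concentration. DNA content per cell was measured by the standard propidium iodide procedure and flow cytometry. Proportions of cells in the sub-G0–G1 (apoptotic), G0–G1, S and G2–M peaks were compared with an untreated control.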

K562 [4] = assay: Cell cycle arrest in human K562 cells assessed as accumulation at S phase at 16 nM after 24 hrs by flow cytometry; format: functional; summary of the method: as §1
K562 [5] = assay: Cell cycle arrest in human K562 cells assessed as accumulation at G2 phase at 16 nM after 24 hrs by flow cytometry; format: functional; summary of the method: as §1
K562 [6] = assay: Cell cycle arrest in human K562 cells assessed as accumulation at sub-G0/G1 phase at 16 nM after 24 hrs by flow cytometry; format: functional; summary of the method: as §1
K562 [7] = assay: Cell cycle arrest in human K562 cells assessed as accumulation at S phase at 1.62 µM after 24 hrs by flow cytometry
K562 [8] = assay: Cell cycle arrest in human K562 cells assessed as accumulation at G1 phase at 1.62 µM after 24 hrs by flow cytometry
K562 [9] = assay: Cell cycle arrest in human K562 cells assessed as accumulation at G2 phase at 1.62 µM after 24 hrs by flow cytometry
K562 [10] = assay: Cell cycle arrest in human K562 cells assessed as accumulation at sub-G0/G1 phase at 1.62 µM after 24 hrs by flow cytometry
K562 [11] = assay: Cell cycle arrest in human K562 cells assessed as accumulation at G1 phase at 980 nM after 24 hrs by flow cytometry; format: functional; summary of the method: as §1
K562 [12] = assay: Cell cycle arrest in human K562 cells assessed as accumulation at S phase at 980 nM after 24 hrs by flow cytometry; format: functional; summary of the method: as §1
K562 [13] = assay: Cell cycle arrest in human K562 cells assessed as accumulation at G2 phase at 980 nM after 24 hrs by flow cytometry; format: functional; summary of the method: as §1
K562 [14] = assay: Cell cycle arrest in human K562 cells assessed as accumulation at sub-G0/G1 phase at 980 nM after 24 hrs by flow cytometry; format: functional; summary of the method: as §1
K562 [15] = assay: Cell cycle arrest in human K562 cells assessed as accumulation at G1 phase at 480 nM after 24 hrs by flow cytometry; format: functional
K562 [16] = assay: Cell cycle arrest in human K562 cells assessed as accumulation at S phase at 480 nM after 24 hrs by flow cytometry; format: functional
K562 [17] = assay: Cell cycle arrest in human K562 cells assessed as accumulation at G2 phase at 480 nM after 24 hrs by flow cytometry; format: functional
K562 [18] = assay: Cell cycle arrest in human K562 cells assessed as accumulation at sub-G0/G1 phase at 480 nM after 24 hrs by flow cytometry; format: functional

Compound	IC50 (L1210)	IC50 (FM3A)	IC50 [1]	IC50 (CCRF-CEM)	IC50 (HeLa)	also measured
CCOc1ccc2c(C)c(C(=O)c3cc(OC)c(OC)c(OC)c3)oc2c1	2 nM	2.8 nM	1.2 nM	2.8 nM	6.3 nM	IC50 [2]: 430 nM; Activity (Bos taurus): 96%; Activity (K562 [3]): 3.67%; Activity (K562 [4]): 25.34%; Activity (K562 [5]): 70.99%; Activity (K562 [6]): 13.24%
COc1cc(C(=O)c2oc3cc(F)ccc3c2C)cc(OC)c1OC	3500 nM	3700 nM	2100 nM	2700 nM	–	IC50 [2]: 6900 nM; Activity (K562 [7]): 44.32%; Activity (K562 [8]): 8.23%; Activity (K562 [9]): 47.46%; Activity (K562 [10]): 44.32%
COc1cc(C(=O)c2cc3ccccc3o2)cc(OC)c1OC	> 10000 nM	> 10000 nM	8000 nM	> 10000 nM	–	–
COc1cc(C(=O)c2oc3c(OC)cccc3c2C)cc(OC)c1OC	1700 nM	1700 nM	400 nM	2400 nM	530 nM	–
COc1cc(C(=O)c2cc3ccc(OC)c(O)c3o2)cc(OC)c1OC	> 10000 nM	> 10000 nM	> 10000 nM	> 10000 nM	> 10000 nM	–
COc1ccc2c3c(oc2c1)C(=O)c1cc(OC)c(OC)c(OC)c1-3	> 10000 nM	> 10000 nM	> 10000 nM	> 10000 nM	> 10000 nM	–
COc1cc(C(=O)c2cc3c(OC)cccc3o2)cc(OC)c1OC	410 nM	550 nM	360 nM	870 nM	410 nM	IC50 [2]: 1100 nM; Activity (Bos taurus): 76%; Activity (K562 [11]): 4.14%; Activity (K562 [12]): 37.4%; Activity (K562 [13]): 58.46%; Activity (K562 [14]): 20.71%
COc1ccc2c(N(C)C)c(C(=O)c3cc(OC)c(OC)c(OC)c3)oc2c1	–	–	48 nM	–	–	–
COc1ccc2c(N)c(C(=O)c3cc(OC)c(OC)c(OC)c3)oc2c1	–	–	140 nM	–	–	–
COc1ccc2cc(C(=S)c3cc(OC)c(OC)c(OC)c3)oc2c1	180 nM	320 nM	100 nM	220 nM	100 nM	–
COc1cc(C(=O)c2cc3cc(OC)c(OC)c(OC)c3o2)cc(OC)c1OC	> 10000 nM	> 10000 nM	> 10000 nM	> 10000 nM	> 10000 nM	–
COc1cc(C(=O)c2cc3cccc(OC)c3o2)cc(OC)c1OC	> 10000 nM	> 10000 nM	7800 nM	> 10000 nM	> 10000 nM	–
COc1cc(C(=O)c2cc3ccc(O)cc3o2)cc(OC)c1OC	> 10000 nM	> 10000 nM	> 10000 nM	> 10000 nM	> 10000 nM	–
COc1cc(C(=O)c2cc3cc(O)ccc3o2)cc(OC)c1OC	> 10000 nM	> 10000 nM	> 10000 nM	> 10000 nM	> 10000 nM	–
COc1cc(C(=O)c2oc3ccc(O)cc3c2C)cc(OC)c1OC	800 nM	430 nM	240 nM	430 nM	290 nM	IC50 [2]: 1100 nM; Activity (Bos taurus): 69%; Activity (K562 [15]): 18.79%; Activity (K562 [16]): 33.83%; Activity (K562 [17]): 47.38%; Activity (K562 [18]): 22.13%
COc1ccc2oc(C(=O)c3cc(OC)c(OC)c(OC)c3)cc2c1	> 10000 nM	> 10000 nM	9400 nM	> 10000 nM	> 10000 nM	–

Reference: ChEMBL document CHEMBL1152591, “Design, synthesis and structure-activity relationship of 2-(3',4',5'-trimethoxybenzoyl)-benzo[b]furan derivatives as a novel class of inhibitors of tubulin polymerization” (Bioorg Med Chem, 2009)
